Converted amounts (≈) assume the structure as drawn. The source made the active and inactive calls. No cut-off for these calls is given here.
Tests used:
[1] = system: Mycobacterium tuberculosis; experiment: Antimicrobial activity against Mycobacterium tuberculosis H37Ra by Microplate Alamar blue assay; type: functional
Summary of the method: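 Whole-cell growth inhibition of M. tuberculosis H37Ra read by Microplate Alamar Blue Assay; value reported as minimum inhibitory concentration; isoniazid and kanamycin sulfate as reference drugs.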

Plasmodium falciparum = experiment: Antimalarial activity after 42 hrs against Plasmodium falciparum K1; conditions: K1, 42 h
KB = experiment: Cytotoxicity against human KB cells by MTT assay; type: functional, cell-based
Candida albicans = experiment: Antifungal activity against Candida albicans by MTT assay; type: functional, organism-based
Summary of the method: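 Tested against Candida albicans strain ATCC 90028 with a modified colorimetric method that uses tetrazolium salt (MTT) reduction as the read-out.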

BC1 = experiment: (§1) Cytotoxicity against human BC1 cells by MTT assay; type: functional, cell-based
[2] = as §1; type: functional, cell-based

Compound | MIC [1] | Activity (KB) | Activity (Candida albicans) | Activity [1] | Activity (BC1) | further results
NNC(=O)c1ccncc1 [ISONIAZID] | 0.05 µg/mL (≈ 0.365 µM) |  |  |  |  | 
C[C@H]1[C@@H](O)O[C@@H]2O[C@@]3(C)CC[C@H]4[C@H](C)CC[C@@H]1[C@@]24OO3 [ARTENIMOL] |  |  |  |  |  | IC50 (Plasmodium falciparum): 3.7 nM
Cc1cc(O)c2c(=O)c(O)c(C)oc2c1 |  | inactive | inactive | inactive | inactive | 
Cc1oc2cc(CO)cc(O)c2c(=O)c1O [LACHNONE B] | 200 µg/mL (≈ 900 µM) | inactive | inactive |  | inactive | 
C[C@@]1([C@@H]2CCC(=O)O2)Oc2cc(CO)cc(O)c2C(=O)[C@H]1O [LACHNONE D] | 200 µg/mL (≈ 649 µM) | inactive | inactive |  | inactive | 
CC(=O)C[C@]1(O)C(=O)c2c(O)cc(CO)cc2O[C@@]1(C)[C@@H]1CCC(=O)O1 |  | inactive | inactive | inactive | inactive | 
NC[C@H]1O[C@H](O[C@H]2[C@H](O)[C@@H](O[C@H]3O[C@H](CO)[C@@H](O)[C@H](N)[C@H]3O)[C@H](N)C[C@@H]2N)[C@H](O)[C@@H](O)[C@@H]1O.O=S(=O)(O)O [KANAMYCIN SULFATE] | 2.5 µg/mL |  |  |  |  | 
C[C@]1([C@@H]2CCC(=O)O2)CC(=O)c2c(O)cc(CO)cc2O1 |  | inactive | inactive | inactive | inactive | 
Cc1c2ccncc2c(C)c2c1[nH]c1ccccc12 [ELLIPTECINE] |  |  |  |  |  | IC50 (KB): 0.24 µg/mL (≈ 0.974 µM); IC50 [2]: 0.22 µg/mL (≈ 0.893 µM)

Reference: ChEMBL document CHEMBL1157979, “Chromone derivatives from the filamentous fungus Lachnum sp. BCC 2424” (J Nat Prod, 2006)
